Test results reported in ChEMBL document CHEMBL1123777 (J Med Chem, 1987).

Experiments:
[1] = biological target: T1, D(1A) dopamine receptor (Rattus norvegicus, UniProt P18901); assay: Dopamine receptor D1 agonist efficacy was measured with stimulation of dopamine-sensitive rat adenylate cyclase in caudate membranes. Partial agonist, maximum effect 59% of dopamine maximum effect; format: functional, cell membranes, Membrane
[2] = biological target: D(1A) dopamine receptor (Rattus norvegicus) (UniProt P18901); details: Striatum
[3] = biological target: D(2) dopamine receptor (Bos taurus, UniProt P20288); assay: Displacement of [3H]spiroperidol from homogenized bovine pituitary Dopamine receptor D2
[4] = species on record: Oryctolagus cuniculus; assay: Ability to relax the electrically stimulated rabbit ear artery was determined; format: functional
In short: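 Isolated, perfused rabbit ear artery under electrical stimulation; inhibition of the neurogenic response taken as the D-2 agonist read-out. Concentration–response curves were also run in the presence of (S)-sulpiride at several nM concentrations. Points are mean ± SEM of at least four experiments.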

[5] = biological target: D(1A) dopamine receptor (Rattus norvegicus) (UniProt P18901); details: Striatum; remark: listed apart in the source
[6] = biological target: T1, D(1A) dopamine receptor; assay: Dopamine receptor D1 agonist efficacy was measured with stimulation of dopamine-sensitive rat adenylate cyclase in caudate membranes. Partial agonist, maximum effect 60% of dopamine maximum effect.; format: functional, cell membranes, Membrane
[7] = biological target: T1, D(1A) dopamine receptor; assay: Dopamine receptor D1 agonist efficacy was measured with stimulation of dopamine-sensitive rat adenylate cyclase in caudate membranes; NS means not significant.; format: functional, cell membranes, Membrane
[8] = biological target: T1, D(1A) dopamine receptor; assay: Dopamine D1 agonist efficacy was measured with stimulation of dopamine-sensitive rat adenylate cyclase in caudate membranes; format: functional, cell membranes, Membrane
[9] = biological target: T1, D(1A) dopamine receptor; assay: Dopamine receptor D1 agonist efficacy was measured with stimulation of dopamine-sensitive rat adenylate cyclase in caudate membranes; format: functional, cell membranes, Membrane

Sequence of D(1A) dopamine receptor (Rattus norvegicus) (P18901 whole entry): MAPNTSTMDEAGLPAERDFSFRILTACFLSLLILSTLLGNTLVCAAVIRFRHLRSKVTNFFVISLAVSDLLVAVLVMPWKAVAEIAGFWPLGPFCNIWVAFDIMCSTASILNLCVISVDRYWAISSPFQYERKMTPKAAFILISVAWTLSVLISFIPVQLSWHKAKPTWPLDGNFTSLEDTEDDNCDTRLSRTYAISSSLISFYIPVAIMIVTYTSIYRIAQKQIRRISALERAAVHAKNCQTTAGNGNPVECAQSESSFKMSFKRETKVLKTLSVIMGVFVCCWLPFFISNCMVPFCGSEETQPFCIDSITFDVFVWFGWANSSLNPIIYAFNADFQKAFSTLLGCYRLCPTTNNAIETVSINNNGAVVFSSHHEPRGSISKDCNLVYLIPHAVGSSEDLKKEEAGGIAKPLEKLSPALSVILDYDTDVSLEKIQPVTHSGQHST
T1 sequence (P18901 whole entry): as above
Sequence of D(2) dopamine receptor (P20288 whole entry): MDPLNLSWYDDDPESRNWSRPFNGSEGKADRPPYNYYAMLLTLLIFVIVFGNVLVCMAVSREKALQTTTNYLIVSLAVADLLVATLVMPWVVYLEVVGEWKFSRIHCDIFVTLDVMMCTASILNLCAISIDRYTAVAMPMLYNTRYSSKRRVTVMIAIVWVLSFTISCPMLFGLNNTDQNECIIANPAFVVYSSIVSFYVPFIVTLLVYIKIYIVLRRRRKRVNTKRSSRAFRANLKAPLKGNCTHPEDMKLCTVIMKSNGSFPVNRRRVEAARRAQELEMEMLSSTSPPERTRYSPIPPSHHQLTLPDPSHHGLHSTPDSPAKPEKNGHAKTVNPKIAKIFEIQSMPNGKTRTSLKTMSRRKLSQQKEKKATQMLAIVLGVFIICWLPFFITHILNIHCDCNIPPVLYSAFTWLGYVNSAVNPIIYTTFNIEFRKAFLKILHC

**Q.** `NCCc1ccc(O)c2c1CC(=O)N2` was tested. Which EC50 [1] did it give?
**A.** Its EC50 is 4650 nM.

**Q.** And the K bind [2]?
**A.** The K bind was 700 nM.

**Q.** What about the IC50 [3] of the same compound?
**A.** The IC50 was 4850 nM.

**Q.** `CCCN(CCC)CCc1c(Cl)cc(O)c2nc(O)sc12` was tested. Which EC50 [4] did it give?
**A.** Its EC50 is 50 nM.

**Q.** With `CCCN(CCC)CCc1ccc(O)c2[nH]c(O)nc12` as the compound, how does the EC50 [4] read?
**A.** The EC50 was 9 nM.

**Q.** And the IC50 [3]?
**A.** The IC50 was 1000 nM.

**Q.** What does the source list for `CCCN(CCC)CCc1ccc(O)c2nc(O)oc12`?
**A.** EC50 [4]: 8 nM; IC50 [3]: 1200 nM

**Q.** `CNCCc1ccc(O)c2nc(O)sc12` was tested. Which EC50 [4] did it give?
**A.** Its EC50 is 6 nM.

**Q.** Which results are given for `NCCc1ccc(O)c2nc(O)sc12`?
**A.** K bind [5]: 9 nM; EC50 [6]: 295 nM; EC50 [4]: 30 nM; IC50 [3]: 2000 nM

**Q.** `NCCc1ccc(O)c(O)c1` [DOPAMINE] was tested. Which EC50 [4] did it give?
**A.** Its EC50 is 76 nM.

**Q.** Which EC50 [7] does the source give for `NCCc1cccc2nc(O)sc12` here?
**A.** Its EC50 is “Not Active”.

**Q.** And the EC50 [4]?
**A.** Its EC50 is 1000 nM.

**Q.** And the IC50 [3]?
**A.** Its IC50 is over 10000 nM.

**Q.** `CCCN(CCC)CCc1cccc2c1CC(=O)N2` [ROPINIROLE] was tested. Which IC50 [3] did it give?
**A.** The IC50 was 6810 nM.

**Q.** For `CCCN(CCC)CCc1ccc(O)c2c1C(=O)C(=O)N2`, which EC50 [7] is on record?
**A.** The EC50 was “Not Active”.

**Q.** And the EC50 [4]?
**A.** Its EC50 is 7 nM.

**Q.** What about the IC50 [3] of the same compound?
**A.** The IC50 was 560 nM.

**Q.** Which results are given for `CCCN(CCC)CCc1ccc(O)c2c1CC(=O)N2` [SKF-89124A]?
**A.** EC50 [4]: 1.8 nM; IC50 [3]: 530 nM; EC50 [8]: 20000 nM

**Q.** `CCCN(CCC)CCc1cccc2nc(O)sc12` was tested. Which EC50 [4] did it give?
**A.** The EC50 was 28 nM.

**Q.** And the IC50 [3]?
**A.** The IC50 was 1000 nM.

**Q.** `Oc1ccc(C2CNCCc3c2cc(O)c(O)c3Cl)cc1` (configuration not stated) [FENOLDOPAM] was tested. Which EC50 [4] did it give?
**A.** Its EC50 is 1200 nM.

**Q.** What about the K bind [2] of the same compound?
**A.** Its K bind is 3 nM.

**Q.** Which results are given for `CCCN(CCC)CCc1ccc(O)c(O)c1`?
**A.** EC50 [9]: 12500 nM; EC50 [4]: 80 nM

**Q.** For `CCCN(CCC)CCc1ccc(O)c2nc(O)sc12`, which EC50 [4] is on record?
**A.** Its EC50 is 0.028 nM.

**Q.** And the IC50 [3]?
**A.** Its IC50 is 49 nM.
